The values below come from publication PMC4431436 (Oncology Reports, 2015).

The term IC50 denotes the concentration that gives 50% inhibition. Usually Kd stands for the concentration at which binding is half-saturated. Low values mean a tighter complex, high ones a looser complex. The half-life is how long it takes for the measured level to halve.

The subject of series [1] is murine B16F10 melanoma. As to the kind of experiment: lung metastasis in the murine B16F10 melanoma prevention model. To be noted: for total tumor colony number on lung surface: Veh 90±5, mean ± SEM. Format: in vivo, B6D2F1 hybrid female mice. Summed up: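 6-week-old B6D2F1 females got 1.5×10⁵ B16F10 cells (cultured in DMEM/10% FBS) by i.v. tail vein. Necropsy ~2 weeks. Surface colonies counted across five lung regions; formalin-fixed frontal H&E sections for tumor area. Mean ± SEM; ANOVA/Tukey or t-test; Fisher's PLSD for area.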

In series [2] the test system is human integrin αIIbβ3. As to the kind of experiment: cell adhesion assay, HeK293 overexpressing αIIbβ3 to fibrinogen. In kind it is cell-based. To be noted: relative to αvβ3-mediated adhesion. Summed up: (§1)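 Stably transfected HEK293 cells overexpressing a human integrin, 25×10³ cells/well, attached for 2 h at 37°C in a humidified incubator, with or without increasing concentrations of test compound. Wells were coated with vitronectin (αvβ3, αvβ5), fibrinogen (αIIbβ3) or fibronectin (α5β1). Non-attached cells were washed off. Attached cells were quantified by colorimetric hexosaminidase activity against a per-line standard curve; mean of triplicates.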

In series [3] the target is human integrin αvβ3 (Homo sapiens, UniProt P05106+P06756). Briefly: cell adhesion assay, HeK293-αvβ3 cells to vitronectin. Format: cell-based. Summed up:
as §1

The nature of series [4]: body weight of mice injected with B16F10 melanoma. Format: in vivo, B6D2F1 hybrid female mice. The settings on record: 100 and 300 mg/kg, p.o., b.i.d., over the study duration.
For series [5] the following is noted: ovariectomized rats; cited from earlier work.
Series [6] concerns B16F10-luc melanoma cells. As to the kind of experiment: bioluminescent imaging of de novo lung metastasis, B16F10-luc melanoma model. Format: in vivo, (nu/nu) female mice. The essentials: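 8-week-old nu/nu females got 2.5×10⁵ G418-selected luciferase-expressing B16F10 cells i.v. From day 1, saline or test compound 300 mg/kg p.o. b.i.d. for two weeks; n=10/group. Imaged on days 0, 3, 8, 11 and 15 under 2.5% isoflurane after D-luciferin 90 mg/kg i.p. Total flux (photons/s) taken in head, lung and abdomen ROIs, dorsal and ventral. Then ex vivo lung imaging and surface colony counts. Mean ± SEM.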

For series [7] the following is noted: cited from earlier work.
Series [8] has as its target purified murine αvβ3 integrin (Mus musculus, UniProt O54890+P43406). Briefly: 3H-MK-0429 binding assay with purified receptor.
The target in series [9] is T1, purified rat αvβ3 integrin (Rattus norvegicus, UniProt F1LZX9+Q8R2H2).
T1 sequence (F1LZX9 31-1043): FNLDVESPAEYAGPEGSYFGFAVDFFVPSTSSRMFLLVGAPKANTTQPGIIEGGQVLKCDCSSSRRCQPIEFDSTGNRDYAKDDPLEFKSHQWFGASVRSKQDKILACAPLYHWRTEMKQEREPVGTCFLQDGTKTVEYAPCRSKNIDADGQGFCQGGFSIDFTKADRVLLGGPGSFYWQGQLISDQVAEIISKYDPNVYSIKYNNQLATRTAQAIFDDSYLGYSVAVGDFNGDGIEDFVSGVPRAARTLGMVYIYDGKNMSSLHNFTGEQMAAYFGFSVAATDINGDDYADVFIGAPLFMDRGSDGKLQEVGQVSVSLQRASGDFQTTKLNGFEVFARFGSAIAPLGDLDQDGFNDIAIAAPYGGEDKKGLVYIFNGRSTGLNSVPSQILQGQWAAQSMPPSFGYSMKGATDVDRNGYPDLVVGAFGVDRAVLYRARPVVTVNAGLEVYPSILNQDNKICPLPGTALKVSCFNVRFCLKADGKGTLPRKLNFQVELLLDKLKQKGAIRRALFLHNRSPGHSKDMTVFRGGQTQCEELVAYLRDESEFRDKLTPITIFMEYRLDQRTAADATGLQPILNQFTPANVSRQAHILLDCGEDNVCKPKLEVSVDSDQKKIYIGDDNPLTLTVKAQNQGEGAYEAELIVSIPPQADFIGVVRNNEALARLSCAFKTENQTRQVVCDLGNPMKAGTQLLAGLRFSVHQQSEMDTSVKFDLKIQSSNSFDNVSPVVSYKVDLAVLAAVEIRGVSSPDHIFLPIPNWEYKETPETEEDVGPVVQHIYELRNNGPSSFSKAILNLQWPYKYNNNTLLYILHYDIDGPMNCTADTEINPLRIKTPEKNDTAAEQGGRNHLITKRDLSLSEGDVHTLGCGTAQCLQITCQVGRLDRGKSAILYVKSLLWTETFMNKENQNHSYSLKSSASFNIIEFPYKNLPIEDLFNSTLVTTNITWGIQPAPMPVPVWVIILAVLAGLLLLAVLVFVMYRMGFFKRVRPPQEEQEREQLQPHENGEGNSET
T1 sequence (Q8R2H2 26-787): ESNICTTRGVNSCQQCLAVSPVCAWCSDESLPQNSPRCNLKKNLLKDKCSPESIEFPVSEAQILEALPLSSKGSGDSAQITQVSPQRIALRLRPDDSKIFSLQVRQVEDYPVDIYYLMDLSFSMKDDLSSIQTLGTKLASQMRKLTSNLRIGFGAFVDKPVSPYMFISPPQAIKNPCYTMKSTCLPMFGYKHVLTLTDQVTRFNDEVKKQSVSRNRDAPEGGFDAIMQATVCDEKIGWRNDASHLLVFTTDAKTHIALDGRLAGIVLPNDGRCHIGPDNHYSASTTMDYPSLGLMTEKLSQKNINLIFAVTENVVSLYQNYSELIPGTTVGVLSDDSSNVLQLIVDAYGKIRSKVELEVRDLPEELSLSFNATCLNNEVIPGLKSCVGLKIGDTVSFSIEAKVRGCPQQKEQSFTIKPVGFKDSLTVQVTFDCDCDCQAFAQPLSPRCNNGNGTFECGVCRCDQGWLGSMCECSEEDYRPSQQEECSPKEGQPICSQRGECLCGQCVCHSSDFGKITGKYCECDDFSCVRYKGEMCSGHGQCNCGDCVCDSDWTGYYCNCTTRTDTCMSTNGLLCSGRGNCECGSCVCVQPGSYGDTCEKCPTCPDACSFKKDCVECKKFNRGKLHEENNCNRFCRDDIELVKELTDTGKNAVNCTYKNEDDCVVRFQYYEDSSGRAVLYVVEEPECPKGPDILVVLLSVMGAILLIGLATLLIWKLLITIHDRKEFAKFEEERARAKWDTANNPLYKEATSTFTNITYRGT
As to the kind of experiment: 3H-MK-0429 binding assay with purified receptor.

Series [10] deals with purified human αvβ3 integrin (Homo sapiens, UniProt P05106+P06756). Briefly: 3H-MK-0429 binding assay with purified receptor.
The test system of series [11] is human integrin α5β1. As to the kind of experiment: cell adhesion assay, HeK293 overexpressing α5β1 to fibronectin. Format: cell-based. To be noted: relative to αvβ3-mediated adhesion. The essentials:
as §1

The conditions of series [12]: ovariectomized monkeys; cited from earlier work.
Series [13] concerns human integrin αvβ5. As to the kind of experiment: cell adhesion assay, HeK293 overexpressing αvβ5 to vitronectin. The settings on record: relative to αvβ3-mediated adhesion. In kind it is cell-based. Summed up: as §1
Series [14] relates to osteoclastic bone resorption. To be noted: read-out: IC50, inhibition of osteoclastic bone resorption; in vitro; cited from earlier work.
For series [15] the following is noted: cited from earlier work. This is another data set of the same source.
The conditions of series [16]: approximately; cited from earlier work.
Series [17] deals with metastatic melanoma. To be noted: intravenously twice weekly; stage IV or unresectable stage III; cited from earlier work.
Series [18] has as its system metastatic melanoma. The settings on record: 8 mg/kg once weekly, i.v.; stage IV metastatic melanoma; cited from earlier work.
Setting [19] is: 300 mg/kg, p.o., b.i.d., day 11.

Entries after “also recorded” stand apart in the source; their conditions may differ. Where two headings read alike, the source gives them in different places. A value given as a limit tells only on which side of the number the result lay.

Chain of purified murine αvβ3 integrin (P43406 31-885): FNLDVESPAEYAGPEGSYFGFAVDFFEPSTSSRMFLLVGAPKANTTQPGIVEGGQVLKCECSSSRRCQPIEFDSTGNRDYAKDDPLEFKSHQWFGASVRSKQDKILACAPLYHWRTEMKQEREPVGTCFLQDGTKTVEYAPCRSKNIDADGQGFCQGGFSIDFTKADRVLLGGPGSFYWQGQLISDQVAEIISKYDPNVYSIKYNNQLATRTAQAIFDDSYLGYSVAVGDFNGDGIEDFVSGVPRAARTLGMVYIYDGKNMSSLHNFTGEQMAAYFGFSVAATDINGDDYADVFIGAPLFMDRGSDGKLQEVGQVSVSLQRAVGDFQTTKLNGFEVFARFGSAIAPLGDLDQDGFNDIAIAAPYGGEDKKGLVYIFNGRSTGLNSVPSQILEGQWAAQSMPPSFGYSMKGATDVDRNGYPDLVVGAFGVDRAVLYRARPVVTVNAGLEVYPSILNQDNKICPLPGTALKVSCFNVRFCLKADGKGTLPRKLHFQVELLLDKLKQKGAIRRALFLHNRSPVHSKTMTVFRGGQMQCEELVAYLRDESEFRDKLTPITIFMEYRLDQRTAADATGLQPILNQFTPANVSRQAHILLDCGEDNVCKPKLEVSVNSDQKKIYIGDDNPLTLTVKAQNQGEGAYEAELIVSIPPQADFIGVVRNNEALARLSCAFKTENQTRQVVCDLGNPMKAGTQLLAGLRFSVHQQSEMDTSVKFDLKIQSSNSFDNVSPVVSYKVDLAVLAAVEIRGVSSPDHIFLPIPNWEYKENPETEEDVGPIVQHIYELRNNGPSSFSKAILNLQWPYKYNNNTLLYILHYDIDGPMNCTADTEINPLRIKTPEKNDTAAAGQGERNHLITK
Chain of purified murine αvβ3 integrin (P43406 887-1044): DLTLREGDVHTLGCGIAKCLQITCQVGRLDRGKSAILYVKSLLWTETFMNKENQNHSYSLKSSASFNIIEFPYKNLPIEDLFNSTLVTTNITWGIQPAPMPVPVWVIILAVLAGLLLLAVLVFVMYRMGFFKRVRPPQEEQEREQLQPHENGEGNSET
Chain of purified murine αvβ3 integrin (O54890 26-787): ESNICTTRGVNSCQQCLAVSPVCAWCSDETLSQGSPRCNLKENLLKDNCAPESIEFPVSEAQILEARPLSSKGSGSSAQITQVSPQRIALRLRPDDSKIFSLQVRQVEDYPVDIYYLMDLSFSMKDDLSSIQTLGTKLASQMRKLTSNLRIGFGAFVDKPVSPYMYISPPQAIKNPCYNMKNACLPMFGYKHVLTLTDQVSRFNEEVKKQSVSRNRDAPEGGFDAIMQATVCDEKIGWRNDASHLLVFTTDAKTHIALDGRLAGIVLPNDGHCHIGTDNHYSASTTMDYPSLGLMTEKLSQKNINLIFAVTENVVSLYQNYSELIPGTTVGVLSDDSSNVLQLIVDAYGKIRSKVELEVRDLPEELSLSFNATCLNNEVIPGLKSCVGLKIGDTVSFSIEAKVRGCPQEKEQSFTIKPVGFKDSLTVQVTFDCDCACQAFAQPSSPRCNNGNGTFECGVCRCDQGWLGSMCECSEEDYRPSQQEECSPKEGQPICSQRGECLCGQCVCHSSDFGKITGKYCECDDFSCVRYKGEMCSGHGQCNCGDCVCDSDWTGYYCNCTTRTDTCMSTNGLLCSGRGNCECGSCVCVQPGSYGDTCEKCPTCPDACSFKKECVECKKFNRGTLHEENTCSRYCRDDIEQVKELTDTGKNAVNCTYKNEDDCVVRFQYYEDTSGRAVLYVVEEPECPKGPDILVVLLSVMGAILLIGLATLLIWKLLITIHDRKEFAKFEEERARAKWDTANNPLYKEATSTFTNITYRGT
Chain of purified human αvβ3 integrin (P05106 27-788): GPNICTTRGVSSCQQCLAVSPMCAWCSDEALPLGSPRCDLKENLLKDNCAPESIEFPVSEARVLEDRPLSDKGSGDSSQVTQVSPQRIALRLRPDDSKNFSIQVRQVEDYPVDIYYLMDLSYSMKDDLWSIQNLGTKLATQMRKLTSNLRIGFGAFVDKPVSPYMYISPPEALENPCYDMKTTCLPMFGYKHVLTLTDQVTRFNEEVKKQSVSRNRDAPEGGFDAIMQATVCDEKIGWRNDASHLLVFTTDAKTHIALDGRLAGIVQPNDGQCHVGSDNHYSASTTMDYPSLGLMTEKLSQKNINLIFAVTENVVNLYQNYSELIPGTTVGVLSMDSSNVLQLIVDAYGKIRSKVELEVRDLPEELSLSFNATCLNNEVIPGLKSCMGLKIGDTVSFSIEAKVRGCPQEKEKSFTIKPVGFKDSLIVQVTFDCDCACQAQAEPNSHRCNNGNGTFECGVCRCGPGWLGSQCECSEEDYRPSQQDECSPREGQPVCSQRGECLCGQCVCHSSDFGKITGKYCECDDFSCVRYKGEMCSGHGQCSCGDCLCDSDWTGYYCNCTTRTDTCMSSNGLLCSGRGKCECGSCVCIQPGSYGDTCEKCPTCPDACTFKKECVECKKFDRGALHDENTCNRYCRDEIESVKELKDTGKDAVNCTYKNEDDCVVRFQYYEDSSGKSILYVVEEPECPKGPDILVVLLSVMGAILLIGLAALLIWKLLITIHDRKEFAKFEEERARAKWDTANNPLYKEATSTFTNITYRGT
Chain of purified human αvβ3 integrin (P06756 31-889): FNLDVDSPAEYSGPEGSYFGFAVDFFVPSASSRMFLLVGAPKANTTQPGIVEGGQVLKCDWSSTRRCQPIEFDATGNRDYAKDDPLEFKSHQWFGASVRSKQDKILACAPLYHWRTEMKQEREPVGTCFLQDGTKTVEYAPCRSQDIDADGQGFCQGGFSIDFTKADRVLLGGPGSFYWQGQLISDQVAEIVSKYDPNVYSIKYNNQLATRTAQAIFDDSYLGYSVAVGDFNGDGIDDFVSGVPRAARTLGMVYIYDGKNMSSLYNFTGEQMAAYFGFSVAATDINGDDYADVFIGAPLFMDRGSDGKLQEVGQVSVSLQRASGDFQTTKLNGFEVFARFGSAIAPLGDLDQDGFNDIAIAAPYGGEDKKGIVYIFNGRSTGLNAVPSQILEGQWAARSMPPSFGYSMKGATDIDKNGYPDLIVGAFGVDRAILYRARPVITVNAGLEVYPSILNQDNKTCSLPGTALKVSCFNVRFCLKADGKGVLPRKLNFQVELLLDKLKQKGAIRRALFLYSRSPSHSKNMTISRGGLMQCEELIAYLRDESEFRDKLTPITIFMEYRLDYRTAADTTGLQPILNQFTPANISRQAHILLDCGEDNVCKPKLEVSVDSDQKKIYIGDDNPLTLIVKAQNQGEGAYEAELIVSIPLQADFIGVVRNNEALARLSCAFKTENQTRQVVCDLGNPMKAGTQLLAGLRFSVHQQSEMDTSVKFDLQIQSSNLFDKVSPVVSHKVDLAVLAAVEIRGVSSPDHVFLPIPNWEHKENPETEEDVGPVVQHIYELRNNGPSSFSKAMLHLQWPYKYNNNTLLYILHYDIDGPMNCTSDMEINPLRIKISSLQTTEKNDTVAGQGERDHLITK
Chain of purified human αvβ3 integrin (P06756 891-1048): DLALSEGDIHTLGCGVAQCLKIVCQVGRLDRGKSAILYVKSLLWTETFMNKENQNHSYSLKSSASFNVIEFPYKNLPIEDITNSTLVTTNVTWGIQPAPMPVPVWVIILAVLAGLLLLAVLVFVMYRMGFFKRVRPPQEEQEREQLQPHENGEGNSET
Chain of human integrin αvβ3 (P06756 891-1048): as above
Chain of human integrin αvβ3 (P05106 27-788): as the sequence (P05106 27-788) above
Chain of human integrin αvβ3 (P06756 31-889): as the sequence (P06756 31-889) above

Consider `O=P1(N(CCCl)CCCl)NCCCO1` (stereo not drawn) [Cyclophosphamide, cyclophosphamide, reference compound], for which, in series [1] (300 mg/kg, i.p., q.d.), the “reduction of tumor colony number vs vehicle” value was found to be 99%.

As for `COc1ccc([C@H](CC(=O)O)N2CCN(CCCc3ccc4c(n3)NCCC4)C2=O)cn1` [MK-0429, 3(S)-(6-methoxypyridin-3-yl)-3-[2-oxo-3-[3-(5,6,7,8-tetrahydro-[1,8]-naphthyridin-2-yl)propyl]imidazolidin-1-yl] propionic acid], the “fold less active in blocking adhesion mediated by αIIbβ3 to fibrinogen” value in series [2] is given as > 1,000 fold. Further, the IC50 in series [3] was 0.58 ± 0.3 nM; in series [14], 12.2 ± 4.5 nM. Besides, in [4], the “effect on body weight” value was “no significant weight loss”. Also, the bone mass result in series [5] and in series [12] was “increases bone mass” throughout. Further, the bone turnover entry in series [5] and in series [12] was “significantly reduces bone turnover” in each case. Further, the “reduction of tumor colony number vs vehicle” value in series [1] (100 mg/kg, p.o., b.i.d.) was found to be 64%; in series [1] (300 mg/kg, p.o., b.i.d.), 57%. The “total tumor colony number on lung surface” value is 33±6 in series [1] (100 mg/kg, p.o., b.i.d.) and 39±9 in series [1] (300 mg/kg, p.o., b.i.d.). Besides, the “total tumor area in lung sections (H&E)” value in series [1] (300 mg/kg, b.i.d., Veh 11.1±0.4, n=5/group) was determined as 5.0±0.7 mm^2. Moreover, the “reduction of melanoma colonies in all lung regions” value in [1] (100 and 300 mg/kg, p.o., b.i.d., five lung regions) is 53–68%. For the same molecule, the “reduction of visible metastatic colonies counted on the ex vivo lung surface” value in [6] (300 mg/kg twice daily for two weeks, p<0.05 vs. Veh) stood at 32%. In addition, in series [6] (300 mg/kg, p.o., b.i.d.), the “decrease of metastasis in the lungs, ex vivo bioluminescence, vs vehicle” value is given as ~ 40%. Moreover, the “ex vivo lung tumor burden (bioluminescence)” value in series [6] (300 mg/kg, p.o., b.i.d., Veh 118.1±27.1, not statistically significant) is given as 69.9±5.9 ×10^5 photons/sec. The “reduction of melanoma burden in the ventral lung (bioluminescence) vs vehicle” value is recorded as 38% in series [6] (300 mg/kg, p.o., b.i.d., day 8) and 37% in [6] (setting [19]). In addition, the “reduction of tumor metastases in the dorsal lung (bioluminescence) vs vehicle” value came out at 15% in series [6] (300 mg/kg, p.o., b.i.d., day 8); 54% in series [6] (setting [19]); 38% in [6] (300 mg/kg, p.o., b.i.d., day 15, p=0.0561 vs. Veh). Also, the “bone mineral density at the spine and hip compared to placebo” value in series [7] (100 or 400 mg once daily, or 200 mg twice daily for 12 months) was “significant increase”. In addition, the tolerability result is “well tolerated and without serious adverse events” in series [7] (postmenopausal women with osteoporosis); “well tolerated at this high dose; also recorded: well tolerated and without serious adverse events” in series [15] (up to 1,600 mg twice daily for four weeks). For the same molecule, the figures for the Kd in [8], in series [9] and in series [10] were 0.56 ± 0.07 nM, 1.23 ± 0.11 nM and 0.33 ± 0.04 nM, respectively. Moreover, in series [11], the “fold less active in blocking adhesion mediated by α5β1 to fibronectin” value is reported as > 1,000 fold. The “fold less potent in blocking adhesion of HeK293-αvβ5 to vitronectin” value in [13] is ~ 100 fold. Further, in [15] (200 and 1,600 mg orally, twice daily for four weeks), the “bone resorption marker urinary N-telopeptide” value was “significantly decreased”.

Turning to Cilengitide [reference compound], the half-life in [16] is 2 to 4 h. Further, the “clinical efficacy as single-agent therapy for advanced melanoma” value in series [17] was “minimal clinical efficacy”.

B1: etaracizumab: monoclonal antibody against αvβ3 (antibody, chains of the INN, looked up, V domains shown)
VH: QVQLVESGGGVVQPGRSLRLSCAASGFTFSSYDMSWVRQAPGKGLEWVAKVSSGGGSTYYLDTVQGRFTISRDNSKNTLYLQMNSLRAEDTAVYYCARHLHGSFASWGQGTTVTVSS
VL: EIVLTQSPATLSLSPGERATLSCQASQSISNFLHWYQQRPGQAPRLLIRYRSQSISGIPARFSGSGSGTDFTLTISSLEPEDFAVYYCQQSGSWPLTFGGGTKVEIK
Regarding B1, the half-life entry in series [16] is “a few days”. Besides, the “median survival rate, alone vs in combination with dacarbazine” value in [18] is listed as “not different”.
